# Measurements pooled from the literature.
# Protocols differ between the studies behind these lines.
# Effect on: metabolic stability
# Species: mouse
# Medium: liver microsomes
SMILES,conditions,microsomal CLint [µL/min/mg]
O=C1NC2(CCS(=O)(=O)CC2)C(=O)N1c1ccc(F)c(C(F)(F)F)c1,,< 7
O=c1c2c([nH]c3c(Oc4ccc(OC(F)(F)F)cc4)cccc13)CCCC2,"1 µM, pH 7.4",8.33
Cc1cc(N2C(=O)NC(C)(C)C2=O)cc(C(F)(F)F)n1,,19
Cc1[nH]c(C)c(S(=O)(=O)Nc2ccc(C(F)(F)F)c(Cl)c2Cl)c1C(=O)N1CCC(F)(F)C1,,15.7
CC1(C)NC(=O)N(c2ccc3c(c2)OC(F)(F)O3)C1=O,,< 7
O=c1c2c([nH]c3cc(OCc4ccc(OC(F)(F)F)cc4)ccc13)CCCC2,"1 µM, pH 7.4",19.7
CC(C)c1cc(C(=O)NCCN)c2cnn(C(C)C)c2n1,,< 9.6
CC1(C)NC(=O)N(c2cc(C(F)(F)F)c(F)cc2C#N)C1=O,,< 7
COc1ccc(Cn2cc(CO[C@@H]3O[C@H]4[C@H](OC[C@H]4O)[C@H]3O)nn2)cc1,,< 14.4
CC(C)c1cc(C(=O)NCCN2CCCC2)c2cnn(C(C)C)c2n1,,49.1
O=c1c2c([nH]c3cc(OC(F)(F)F)ccc13)CCCC2,"1 µM, pH 7.4",139
CC(C)n1ncc2c(C(=O)NCC3(F)CNC3)cc(C3CC3)nc21,,19.8
CCN(CC)CCCOc1ccc2c(=O)c3c([nH]c2c1)CCCC3,"1 µM, pH 7.4",7.94
CNCCNC(=O)c1cc(C(C)C)nc2c1cnn2C(C)C,,175
CC1(C)NC(=O)N(c2ccc(F)c(OC(F)(F)F)c2)C1=O,,< 7
CC(C)(C)OC(=O)N1CCC(Oc2ccc3c(=O)c4c(F)cc(Cl)cc4[nH]c3c2)CC1,"1 µM, pH 7.4",12.5
CCS(=O)(=O)N1CCC2(CC1)NC(=O)N(c1ccc(F)c(C(F)(F)F)c1)C2=O,,< 7
CC(C)(C)OC(=O)N1CCC(Oc2ccc3c(=O)c4c(F)cc(Cl)cc4[nH]c3c2)C1 (stereo not drawn),"1 µM, pH 7.4",16.7
